Test results: ChEMBL document CHEMBL4616722, “Discovery of Novel PDEδ Degraders for the Treatment of KRAS Mutant Colorectal Cancer” (J Med Chem, 2020)
Active and inactive are the calls of the source. The rule behind the calls is not given here.

How the values were obtained:
SW480 [1] = assay: Antiproliferative activity against human SW480 cells incubated for 72 hrs by CCK8 assay; conditions: SW480, 72 h
HCT-116 = assay: Antiproliferative activity against human HCT116 cells incubated for 72 hrs by CCK8 assay; conditions: HCT-116, 72 h
[2] = Permeability in human Caco2 cells; format: ADME, cell-based; conditions: caco-2
MIA PaCa-2 = assay: Antiproliferative activity against human MIAPaCa2 cells incubated for 72 hrs by CCK8 assay; format: functional, cell-based
SW480 [3] = assay: Antiproliferative activity against human SW480 cells incubated for 72 hrs in presence of 30 uM pomalidomide by CCK8 assay; conditions: SW480, 72 h
SW480 [4] = assay: Induction of apoptosis in human SW480 cells assessed as early apoptotic cells level at 40 uM incubated for 24 hrs by propidium iode and annexin V-FITC staining based flow cytometry (reference value: 1.76%); format: functional
SW480 [5] = assay: Induction of apoptosis in human SW480 cells assessed as late apoptotic cells level at 40 uM incubated for 24 hrs by propidium iode and annexin V-FITC staining based flow cytometry (reference value: 4.46%); format: functional
SW480 [6] = assay: Induction of apoptosis in human SW480 cells assessed as necrotic cells level at 40 uM incubated for 24 hrs by propidium iode and annexin V-FITC staining based flow cytometry (reference value: 2.79%); format: functional
SW480 [7] = assay: Induction of apoptosis in human SW480 cells assessed as early apoptotic cells level at 20 uM incubated for 24 hrs by propidium iode and annexin V-FITC staining based flow cytometry (reference value: 1.76%); format: functional
SW480 [8] = assay: Induction of apoptosis in human SW480 cells assessed as late apoptotic cells level at 20 uM incubated for 24 hrs by propidium iode and annexin V-FITC staining based flow cytometry (reference value: 4.46%); format: functional
SW480 [9] = assay: Induction of apoptosis in human SW480 cells assessed as necrotic cells level at 20 uM incubated for 24 hrs by propidium iode and annexin V-FITC staining based flow cytometry (reference value: 2.79%); format: functional
SW480 [10] = assay: Antitumor activity against human SW480 cells xenografted in BALB/C nude mouse assessed as tumor growth inhibition at 50 mg/kg, ip dosed once daily for 12 consecutive days relative to control; format: functional; conditions: read-out: TGI
How it was run: (§1)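 SW480 xenografts in nude mice, dosed intraperitoneally once a day for 12 consecutive days and compared with a vehicle group. Tumor growth followed over time and expressed as TGI, with data as mean ± standard deviation and significance by P value. Body weight and adverse effects were monitored throughout the study.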

[11] = Toxicity in BALB/C nude mouse xenografted with human SW480 cells assessed as induction of body weight loss at 50 mg/kg, ip dosed once daily for 12 consecutive days; format: organism-based; conditions: in vivo; how it was run: as §1
[12] = Toxicity in BALB/C nude mouse xenografted with human SW480 cells assessed as induction of adverse effects at 50 mg/kg, ip dosed once daily for 12 consecutive days; format: organism-based; conditions: in vivo; how it was run: as §1
Mus musculus [13] = assay: In-vivo protac activity at cereblon/PDE6D in BALB/C nude mouse xenografted with human SW480 cells assessed as decrease in PDEdelta level at 50 mg/kg, ip dosed once daily for 12 consecutive days by immunofluorescence assay; format: functional, organism-based
How it was run: (§2)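 Tumor tissue from SW480-transplanted nude mice analysed by immunofluorescence for PDEδ, RAS and p-Akt protein expression.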

Mus musculus [14] = assay: In-vivo protac activity at cereblon/PDE6D in BALB/C nude mouse xenografted with human SW480 cells assessed as decrease in p-Akt level at 50 mg/kg, ip dosed once daily for 12 consecutive days by immunofluorescence assay; format: functional, organism-based; how it was run: as §2
[15] = Half life in Sprague-Dawley rat at 50 mg/kg, ip measured after 0.083 to 24 hrs by LC-MS/MS analysis; format: ADME, organism-based; conditions: in vivo
How it was run: (§3)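 Rats given the compound intraperitoneally at 50 mg/kg, with drug levels measured in plasma over time. The concentration–time profile gave half-life, Cmax and AUC.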

[16] = Tmax in Sprague-Dawley rat at 50 mg/kg, ip measured after 0.083 to 24 hrs by LC-MS/MS analysis; format: ADME, organism-based; conditions: in vivo; how it was run: as §3
[17] = Cmax in Sprague-Dawley rat at 50 mg/kg, ip measured after 0.083 to 24 hrs by LC-MS/MS analysis; format: ADME, organism-based; parameters: dose 50 mg/kg, route intraperitoneal; conditions: in vivo; how it was run: as §3
[18] = AUC (0 to infinity) in Sprague-Dawley rat at 50 mg/kg, ip measured after 0.083 to 24 hrs by LC-MS/MS analysis; format: ADME, organism-based; parameters: dose 50 mg/kg, route intraperitoneal, time infinity; conditions: in vivo; how it was run: as §3
[19] = Clearance in Sprague-Dawley rat at 50 mg/kg, ip measured after 0.083 to 24 hrs by LC-MS/MS analysis; format: ADME, organism-based; conditions: in vivo; how it was run: as §3

With Cc1ccc(-n2nc3c(=O)n(CCCC(=O)NCCCCCCCCNc4ccc5c(c4)C(=O)N(C4CCC(=O)NC4=O)C5=O)nc(C)c3c2C)cc1 (stereo unspecified) as the compound, how does the IC50 (SW480 [1]) read?
The IC50 was 7 µM.

With Cc1ccc(-n2nc3c(=O)n(CCCC(=O)NCCCCCCCCNc4cccc5c4C(=O)N(C4CCC(=O)NC4=O)C5=O)nc(C)c3c2C)cc1 (stereo unspecified) as the compound, how does the IC50 (SW480 [1]) read?
The IC50 was 8 µM.

What about the IC50 (HCT-116) of the same compound?
The IC50 was 8 µM.

What about the permeability [2] of the same compound?
The permeability was “Impermeable”.

And the Activity (MIA PaCa-2)?
The Activity was “Active”.

What about the IC50 (SW480 [3]) of the same compound?
Its IC50 is 71 µM.

And the Activity (SW480 [4])?
The Activity was 62.58%.

And the Activity (SW480 [5])?
Its Activity is 2.95%.

What about the Activity (SW480 [6]) of the same compound?
The Activity was 0.37%.

What about the Activity (SW480 [7]) of the same compound?
Its Activity is 36.25%.

What about the Activity (SW480 [8]) of the same compound?
The Activity was 2.06%.

What about the Activity (SW480 [9]) of the same compound?
The Activity was 0.9%.

What about the inhibition in vivo at 50 mg/kg (SW480 [10]) of the same compound?
The inhibition in vivo at 50 mg/kg was 43%.

And the Activity [11]?
Its Activity is “Non-Toxic”.

What about the Activity [12] of the same compound?
The Activity was “Non-Toxic”.

And the Activity (Mus musculus [13])?
Its Activity is “Active”.

What about the Activity (Mus musculus [14]) of the same compound?
The Activity was “Active”.

What about the half-life [15] of the same compound?
Its half-life is 5.11 h.

What about the Tmax [16] of the same compound?
Its Tmax is 1.67 h.

And the Cmax [17]?
Its Cmax is 564 ng/mL.

And the AUC(0-inf) [18]?
The AUC(0-inf) was 4710 ng·h/mL.

What about the CL/F [19] of the same compound?
The CL/F was 179 mL/min/kg.

With Cc1ccc(-n2nc3c(=O)n(CCCC(=O)NCCCCCNc4cccc5c4C(=O)N(C4CCC(=O)NC4=O)C5=O)nc(C)c3c2C)cc1 (stereo unspecified) as the compound, how does the IC50 (SW480 [1]) read?
The IC50 was 17 µM.

What about the IC50 (HCT-116) of the same compound?
Its IC50 is 32 µM.

What does the source list for Cc1ccc(-n2nc3c(=O)n(CCCC(=O)NCCOCCOCCNc4cccc5c4C(=O)N(C4CCC(=O)NC4=O)C5=O)nc(C)c3c2C)cc1 (stereo unspecified)?
IC50 (SW480 [1]): 58 µM; IC50 (HCT-116): 25 µM

With Cc1ccc(-n2nc3c(=O)n(CCCC(=O)NCCCCCCCNc4cccc5c4C(=O)N(C4CCC(=O)NC4=O)C5=O)nc(C)c3c2C)cc1 (stereo unspecified) as the compound, how does the IC50 (SW480 [1]) read?
Its IC50 is 12 µM.

What about the IC50 (HCT-116) of the same compound?
The IC50 was 20 µM.

Which IC50 (SW480 [1]) does the source give for Cc1ccc(-n2nc3c(=O)n(CCCC(=O)NCCCCCCCCNc4cccc5c4C(=O)N(C4CCC(=O)N(C)C4=O)C5=O)nc(C)c3c2C)cc1 (stereo unspecified) here?
The IC50 was 70 µM.

For Cc1ccc(-n2nc3c(=O)n(CCCC(=O)NCCCOCCOCCOCCCNc4cccc5c4C(=O)N(C4CCC(=O)NC4=O)C5=O)nc(C)c3c2C)cc1 (stereo unspecified), which IC50 (SW480 [1]) is on record?
The IC50 was 26 µM.

And the IC50 (HCT-116)?
Its IC50 is 23 µM.

For Cc1ccc(-n2nc3c(=O)n(CCCC(=O)NCCCCCCNc4cccc5c4C(=O)N(C4CCC(=O)NC4=O)C5=O)nc(C)c3c2C)cc1 (stereo unspecified), which IC50 (SW480 [1]) is on record?
The IC50 was 15 µM.

And the IC50 (HCT-116)?
Its IC50 is 19 µM.

Which IC50 (SW480 [1]) does the source give for Cc1ccc(-n2nc3c(=O)n(CCCC(=O)NCC(C)c4ccccc4)nc(C)c3c2C)cc1 (stereo unspecified) here?
Its IC50 is 56 µM.

And the IC50 (HCT-116)?
Its IC50 is 74 µM.

What about the Activity (SW480 [4]) of the same compound?
Its Activity is 2.49%.

What about the Activity (SW480 [5]) of the same compound?
The Activity was 8.61%.

And the Activity (SW480 [6])?
Its Activity is 2.44%.

And the inhibition in vivo at 50 mg/kg (SW480 [10])?
Its inhibition in vivo at 50 mg/kg is 24%.

What about the Activity [11] of the same compound?
The Activity was “Non-Toxic”.

And the Activity [12]?
The Activity was “Non-Toxic”.

And the Activity (Mus musculus [13])?
Its Activity is “inactive”.

For Cc1ccc(-n2nc3c(=O)n(CCCC(=O)NCCCNc4cccc5c4C(=O)N(C4CCC(=O)NC4=O)C5=O)nc(C)c3c2C)cc1 (stereo unspecified), which IC50 (SW480 [1]) is on record?
The IC50 was 81 µM.

And the IC50 (HCT-116)?
The IC50 was 68 µM.

For Cc1ccc(-n2nc3c(=O)n(CCCC(=O)NCCCCNc4cccc5c4C(=O)N(C4CCC(=O)NC4=O)C5=O)nc(C)c3c2C)cc1 (stereo unspecified), which IC50 (SW480 [1]) is on record?
Its IC50 is 76 µM.

What about the IC50 (HCT-116) of the same compound?
The IC50 was 51 µM.
